# In publication PMC4288442 (Biochemical and biophysical research communications, 2013):
# Non-standard residues stand in square brackets, D forms with d. Residues, ends and D or L forms follow the SMILES beside them. Nle = CCCC[C@H](N)C(=O)O
# Target: wild type (NL4-3) HIV-1 protease (Human immunodeficiency virus type 1 group M subtype B, UniProt P12497)
# Assay: FRET-based enzyme inhibition assay, wild type
# Type: biochemical
# Outline: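 Commercial wild-type NL4-3 HIV-1 protease, supplied at 0.3 mg/ml, assayed by FRET with a fluorogenic HIV-1 substrate. Peptide test compounds carry a reduced (-CH2-NH-) bond in place of the labile peptide bond so the protease cannot cleave them. IC50 is the average of three independent experiments, with SD.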
structure (smiles),measurement,value
"CCCC[C@H](NC(=O)[C@H](C)NC(=O)[C@H](CCC(=O)O)NC(=O)[C@@H](N)Cc1ccccc1)C(=O)O [Compound 7a, Phe-Glu-Ala-Nle] (H-FEA[Nle]-OH)",IC50,> 1000 nM
"CC(C)C[C@H](NC(=O)[C@@H](NC(=O)[C@@H](N)CCCNC(=N)N)C(C)C)C(=O)O [Compound 7b, Arg-Val-Leu] (H-Arg-Val-Leu-OH)",IC50,> 1000 nM
